Results as given in ChEMBL document CHEMBL3091303, “1,3-Dialkyl-substituted tetrahydropyrimido[1,2-f]purine-2,4-diones as multiple target drugs for the potential treatment of neurodegenerative diseases” (Bioorg Med Chem, 2013).

How the values were obtained:
[1] = biological target: T1, Amine oxidase [flavin-containing] B (Homo sapiens, UniProt P27338); assay: Inhibition of human MAO-B
T1 sequence (P27338 whole entry): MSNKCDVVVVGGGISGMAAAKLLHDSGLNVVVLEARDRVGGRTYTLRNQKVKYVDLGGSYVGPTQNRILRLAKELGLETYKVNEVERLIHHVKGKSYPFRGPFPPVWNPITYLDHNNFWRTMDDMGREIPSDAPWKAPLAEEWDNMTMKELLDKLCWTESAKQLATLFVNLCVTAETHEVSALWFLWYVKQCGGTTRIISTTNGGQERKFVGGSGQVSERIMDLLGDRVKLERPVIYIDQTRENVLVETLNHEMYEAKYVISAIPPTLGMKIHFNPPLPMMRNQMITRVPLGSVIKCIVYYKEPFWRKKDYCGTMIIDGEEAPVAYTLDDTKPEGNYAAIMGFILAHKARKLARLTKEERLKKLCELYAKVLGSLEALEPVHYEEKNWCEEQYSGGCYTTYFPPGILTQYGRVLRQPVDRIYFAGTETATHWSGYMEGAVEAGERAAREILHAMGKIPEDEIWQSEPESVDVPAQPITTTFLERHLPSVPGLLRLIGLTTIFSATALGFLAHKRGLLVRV

[2] = biological target: T2, Amine oxidase [flavin-containing] A (Homo sapiens, UniProt P21397); assay: Inhibition of human MAO-A
T2 sequence (P21397 whole entry): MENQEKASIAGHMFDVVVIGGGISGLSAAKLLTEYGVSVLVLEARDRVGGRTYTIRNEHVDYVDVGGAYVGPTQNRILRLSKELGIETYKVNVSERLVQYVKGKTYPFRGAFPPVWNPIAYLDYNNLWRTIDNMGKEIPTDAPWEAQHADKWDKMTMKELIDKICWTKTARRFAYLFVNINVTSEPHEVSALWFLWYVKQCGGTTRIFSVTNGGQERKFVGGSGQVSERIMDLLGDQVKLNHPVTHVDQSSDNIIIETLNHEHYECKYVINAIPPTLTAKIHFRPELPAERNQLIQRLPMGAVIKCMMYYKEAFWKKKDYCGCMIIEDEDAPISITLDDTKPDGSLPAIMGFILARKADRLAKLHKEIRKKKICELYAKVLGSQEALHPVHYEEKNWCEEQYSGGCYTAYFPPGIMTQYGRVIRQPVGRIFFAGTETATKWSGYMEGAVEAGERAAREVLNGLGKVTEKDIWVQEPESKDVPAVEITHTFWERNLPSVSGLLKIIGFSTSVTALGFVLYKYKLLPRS
How it was run: (§1)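 Human MAO-A and MAO-B inhibition, screened first at a test concentration of 10 µM.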

[3] = biological target: T3, MAO-A (amine oxidase [flavin-containing] A) (Homo sapiens, UniProt P21397); assay: Inhibition of human MAO-A at 10 uM relative to control; how it was run: as §1
T3 sequence (P21397 whole entry): T2 sequence (P21397 whole entry)

[4] = biological target: T4, Adenosine receptor A3 (Homo sapiens) (UniProt P0DMS8); assay: Displacement of [3H]PSB-11 from human adenosine A3 receptor expressed in CHO cells relative to control; assay type: cell-based; design: concentration or dose not given beside the values; details: concentration not given here
T4 sequence (whole entry): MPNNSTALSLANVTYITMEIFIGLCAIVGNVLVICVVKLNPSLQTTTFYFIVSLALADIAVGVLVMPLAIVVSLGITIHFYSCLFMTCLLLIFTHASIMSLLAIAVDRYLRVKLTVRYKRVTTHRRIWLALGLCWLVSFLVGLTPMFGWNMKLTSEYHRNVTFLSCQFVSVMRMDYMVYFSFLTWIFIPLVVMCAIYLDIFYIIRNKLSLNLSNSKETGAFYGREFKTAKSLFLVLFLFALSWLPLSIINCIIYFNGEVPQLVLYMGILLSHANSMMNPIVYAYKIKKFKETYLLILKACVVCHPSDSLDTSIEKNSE

Adenosine receptor A3 = biological target: T5, Adenosine receptor A3 (Homo sapiens, UniProt P0DMS8); assay: Displacement of [3H]PSB-11 from human adenosine A3 receptor expressed in CHO cells; assay type: cell-based
T5 sequence (P0DMS8 whole entry): T4 sequence (whole entry)

[5] = biological target: T6, Adenosine receptor A2b (Homo sapiens) (UniProt P29275); assay: Displacement of [3H]PSB-603 from human adenosine A2B receptor relative to control; design: concentration or dose not given beside the values; details: concentration not given here
T6 sequence (whole entry): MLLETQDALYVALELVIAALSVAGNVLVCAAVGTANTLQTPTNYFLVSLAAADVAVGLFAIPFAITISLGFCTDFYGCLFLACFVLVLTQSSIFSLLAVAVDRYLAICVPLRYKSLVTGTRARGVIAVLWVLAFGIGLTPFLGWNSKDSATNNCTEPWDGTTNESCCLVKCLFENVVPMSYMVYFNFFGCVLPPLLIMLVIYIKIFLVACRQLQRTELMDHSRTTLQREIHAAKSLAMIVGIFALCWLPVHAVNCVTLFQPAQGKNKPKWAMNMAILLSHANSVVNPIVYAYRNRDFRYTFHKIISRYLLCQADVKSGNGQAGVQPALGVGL

Adenosine receptor A2a [6] = biological target: Adenosine receptor A2a (Rattus norvegicus, UniProt P30543); assay: Displacement of [3H]MSX-2 from adenosine A2A receptor in rat brain striatum; assay type: tissue-based
Adenosine receptor A2b = biological target: T7, Adenosine receptor A2b (Homo sapiens, UniProt P29275); assay: Displacement of [3H]PSB-603 from human adenosine A2B receptor
T7 sequence (P29275 whole entry): T6 sequence (whole entry)

Adenosine receptor A1 [7] = biological target: T8, Adenosine receptor A1 (Homo sapiens, UniProt P30542); assay: Displacement of [3H]CCPA from human adenosine A1 receptor expressed in CHO cells; assay type: cell-based
T8 sequence (P30542 whole entry): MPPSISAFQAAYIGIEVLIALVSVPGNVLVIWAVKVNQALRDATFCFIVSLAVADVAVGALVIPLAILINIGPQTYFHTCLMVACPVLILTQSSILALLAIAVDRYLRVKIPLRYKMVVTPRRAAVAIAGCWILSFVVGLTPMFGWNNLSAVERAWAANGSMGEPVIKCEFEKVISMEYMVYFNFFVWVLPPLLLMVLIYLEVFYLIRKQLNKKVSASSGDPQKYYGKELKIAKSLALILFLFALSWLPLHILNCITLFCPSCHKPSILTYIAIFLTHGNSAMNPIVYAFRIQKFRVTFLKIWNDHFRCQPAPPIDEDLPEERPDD
How it was run: (§2)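 Radioligand binding to human receptors recombinantly expressed in Chinese hamster ovary (CHO) cells. Results are Ki, or % inhibition of radioligand binding at the indicated concentration.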

Adenosine receptor A1 [8] = biological target: T9, Adenosine receptor A1 (Rattus norvegicus, UniProt P25099); assay: Displacement of [3H]CCPA from adenosine A1 receptor in rat brain cortex; assay type: tissue-based
T9 sequence (P25099 whole entry): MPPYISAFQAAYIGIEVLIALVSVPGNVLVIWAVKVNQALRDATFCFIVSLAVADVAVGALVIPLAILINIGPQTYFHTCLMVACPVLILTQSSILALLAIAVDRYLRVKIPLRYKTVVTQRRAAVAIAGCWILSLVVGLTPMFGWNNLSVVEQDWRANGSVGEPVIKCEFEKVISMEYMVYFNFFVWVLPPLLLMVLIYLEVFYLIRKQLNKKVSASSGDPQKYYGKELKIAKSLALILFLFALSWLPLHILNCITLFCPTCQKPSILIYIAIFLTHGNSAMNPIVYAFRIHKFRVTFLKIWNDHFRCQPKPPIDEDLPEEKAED
How it was run: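 Radioligand binding to rat A1 receptors in rat brain cortical membrane preparations. Values are given as Ki, or as % inhibition of radioligand binding at the indicated concentration.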

Adenosine receptor A2a [9] = biological target: Adenosine receptor A2a (Homo sapiens, UniProt P29274); assay: Displacement of [3H]MSX-2 from human adenosine A2A receptor expressed in CHO cells; assay type: cell-based; how it was run: as §2
[10] = biological target: T10, MAO-B (amine oxidase [flavin-containing] B) (Homo sapiens, UniProt P27338); assay: Inhibition of human MAO-B at 10 uM relative to control; how it was run: as §1
T10 sequence (P27338 whole entry): T1 sequence (P27338 whole entry)

Sequence of Adenosine receptor A2a (Homo sapiens, UniProt P29274) (P29274 whole entry): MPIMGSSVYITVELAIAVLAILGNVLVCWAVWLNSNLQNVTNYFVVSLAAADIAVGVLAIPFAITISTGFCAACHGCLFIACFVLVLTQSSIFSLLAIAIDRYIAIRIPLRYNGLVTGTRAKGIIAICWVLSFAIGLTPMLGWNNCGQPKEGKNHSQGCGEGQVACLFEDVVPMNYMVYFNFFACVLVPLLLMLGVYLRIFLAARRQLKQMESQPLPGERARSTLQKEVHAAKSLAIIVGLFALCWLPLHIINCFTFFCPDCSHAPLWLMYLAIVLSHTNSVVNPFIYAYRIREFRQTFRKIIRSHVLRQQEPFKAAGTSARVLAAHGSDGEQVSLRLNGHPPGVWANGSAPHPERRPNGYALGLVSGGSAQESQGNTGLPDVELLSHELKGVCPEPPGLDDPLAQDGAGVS
Sequence of Adenosine receptor A2a (Rattus norvegicus, UniProt P30543) (P30543 whole entry): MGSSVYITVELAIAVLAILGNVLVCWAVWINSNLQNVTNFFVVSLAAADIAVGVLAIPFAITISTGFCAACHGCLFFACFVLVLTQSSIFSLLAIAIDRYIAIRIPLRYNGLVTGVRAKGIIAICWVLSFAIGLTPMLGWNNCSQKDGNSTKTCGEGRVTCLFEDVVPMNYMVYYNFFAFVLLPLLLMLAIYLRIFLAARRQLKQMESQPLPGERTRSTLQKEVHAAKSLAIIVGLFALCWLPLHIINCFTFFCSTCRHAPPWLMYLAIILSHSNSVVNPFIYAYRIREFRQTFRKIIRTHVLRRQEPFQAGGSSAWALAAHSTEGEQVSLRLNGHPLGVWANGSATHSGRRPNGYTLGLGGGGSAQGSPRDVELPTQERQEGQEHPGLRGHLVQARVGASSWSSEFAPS

Cn1c(=O)c2c(nc3n2CCCN3Cc2cc(Cl)cc(Cl)c2)n(C)c1=O
IC50 [1]: 0.193 µM
IC50 [2]: > 10 µM
inhibition at 10 µM [3]: 1%
inhibition [4]: 14%
Ki (Adenosine receptor A3): > 10 µM
inhibition [5]: 4%
Ki (Adenosine receptor A2a [6]): 1.64 µM
Ki (Adenosine receptor A2b): > 1 µM
Ki (Adenosine receptor A1 [7]): 1.7 µM
Ki (Adenosine receptor A1 [8]): 0.165 µM
Ki (Adenosine receptor A2a [9]): 3.78 µM

C#CCn1c(=O)c2c(nc3n2CCCN3CCc2ccc(O)cc2)n(C)c1=O
inhibition at 10 µM [10]: 37%
IC50 [1]: > 10 µM
inhibition [4]: 28%
Ki (Adenosine receptor A3): > 10 µM
inhibition [5]: 12%
Ki (Adenosine receptor A2a [6]): 0.276 µM
Ki (Adenosine receptor A2b): > 10 µM
Ki (Adenosine receptor A1 [7]): 8.26 µM
Ki (Adenosine receptor A1 [8]): 0.501 µM
Ki (Adenosine receptor A2a [9]): 0.346 µM

C#CCn1c(=O)c2c(nc3n2CCCN3Cc2ccccc2)n(C)c1=O
IC50 [1]: 3.76 µM
IC50 [2]: > 10 µM
inhibition at 10 µM [3]: 5%
inhibition [4]: 34%
Ki (Adenosine receptor A3): > 10 µM
Ki (Adenosine receptor A2a [6]): 0.533 µM
Ki (Adenosine receptor A2b): 3.52 µM
Ki (Adenosine receptor A1 [7]): 0.249 µM
Ki (Adenosine receptor A1 [8]): 0.135 µM
Ki (Adenosine receptor A2a [9]): 0.253 µM

C#CCn1c(=O)c2c(nc3n2CCCN3CC2CCCO2)n(C)c1=O (stereo not given)
inhibition at 10 µM [10]: 30%
IC50 [1]: > 10 µM
inhibition [4]: 9%
Ki (Adenosine receptor A3): > 10 µM
inhibition [5]: 6%
Ki (Adenosine receptor A2a [6]): 1.43 µM
Ki (Adenosine receptor A2b): > 1 µM
Ki (Adenosine receptor A1 [7]): 1.15 µM
Ki (Adenosine receptor A1 [8]): 0.169 µM
Ki (Adenosine receptor A2a [9]): 1.11 µM

C#CCn1c(=O)c2c(nc3n2CCCN3c2ccc(F)cc2)n(C)c1=O
inhibition at 10 µM [10]: 17%
IC50 [1]: > 10 µM
inhibition [4]: 22%
Ki (Adenosine receptor A3): > 10 µM
inhibition [5]: 7%
Ki (Adenosine receptor A2a [6]): 1.94 µM
Ki (Adenosine receptor A2b): > 1 µM
Ki (Adenosine receptor A1 [7]): 3.61 µM
Ki (Adenosine receptor A1 [8]): 1.19 µM
Ki (Adenosine receptor A2a [9]): 2.12 µM

C#CCn1c(=O)c2c(nc3n2CCCN3CCc2ccc(OC)cc2)n(C)c1=O
inhibition at 10 µM [10]: 25%
IC50 [1]: > 10 µM
inhibition [4]: 13%
Ki (Adenosine receptor A3): > 1 µM
inhibition [5]: 8%
Ki (Adenosine receptor A2a [6]): 0.288 µM
Ki (Adenosine receptor A2b): > 1 µM
Ki (Adenosine receptor A1 [7]): 4.4 µM
Ki (Adenosine receptor A1 [8]): 3.14 µM
Ki (Adenosine receptor A2a [9]): 0.508 µM

C#CCn1c(=O)c2c(nc3n2CCCN3CCc2cccs2)n(C)c1=O
inhibition at 10 µM [10]: 17%
IC50 [1]: > 10 µM
inhibition [4]: 20%
Ki (Adenosine receptor A3): > 1 µM
inhibition [5]: 16%
Ki (Adenosine receptor A2a [6]): 0.71 µM
Ki (Adenosine receptor A2b): > 1 µM
Ki (Adenosine receptor A1 [7]): 1.41 µM
Ki (Adenosine receptor A1 [8]): 0.99 µM
Ki (Adenosine receptor A2a [9]): 0.317 µM

C#CCn1c(=O)c2c(nc3n2CCCN3CC2CCCCC2)n(C)c1=O
inhibition at 10 µM [10]: 33%
IC50 [1]: > 10 µM
inhibition [4]: 5%
Ki (Adenosine receptor A3): > 0.1 µM
inhibition [5]: -5%
Ki (Adenosine receptor A2a [6]): 0.498 µM
Ki (Adenosine receptor A2b): > 1 µM
Ki (Adenosine receptor A1 [7]): 1.87 µM
Ki (Adenosine receptor A1 [8]): 0.219 µM
Ki (Adenosine receptor A2a [9]): 0.51 µM

C#CCn1c(=O)c2c(nc3n2CCCN3Cc2cccs2)n(C)c1=O
inhibition at 10 µM [10]: 51%
IC50 [1]: 10 µM
IC50 [2]: > 10 µM
inhibition at 10 µM [3]: 0%
inhibition [4]: 30%
Ki (Adenosine receptor A3): > 10 µM
Ki (Adenosine receptor A2a [6]): 0.259 µM
Ki (Adenosine receptor A2b): 1.74 µM
Ki (Adenosine receptor A1 [7]): 0.41 µM
Ki (Adenosine receptor A1 [8]): 0.114 µM
Ki (Adenosine receptor A2a [9]): 0.626 µM

C#CCn1c(=O)c2c(nc3n2CCCN3Cc2ccccc2OC)n(C)c1=O
IC50 [1]: 1.8 µM
IC50 [2]: > 10 µM
inhibition at 10 µM [3]: 4%
Ki (Adenosine receptor A3): 4.41 µM
inhibition [5]: 16%
Ki (Adenosine receptor A2a [6]): 0.641 µM
Ki (Adenosine receptor A2b): > 1 µM
Ki (Adenosine receptor A1 [7]): 0.605 µM
Ki (Adenosine receptor A1 [8]): 1.06 µM
Ki (Adenosine receptor A2a [9]): 0.417 µM

C#CCn1c(=O)c2c(nc3n2CCCN3Cc2cccc(OC)c2)n(C)c1=O
inhibition at 10 µM [10]: 51%
IC50 [1]: 10 µM
IC50 [2]: > 10 µM
inhibition at 10 µM [3]: 5%
inhibition [5]: 8%
Ki (Adenosine receptor A2a [6]): 0.696 µM
Ki (Adenosine receptor A1 [7]): 1.33 µM
Ki (Adenosine receptor A1 [8]): 0.227 µM
Ki (Adenosine receptor A2a [9]): 0.322 µM

C#CCn1c(=O)c2c(nc3n2CCCN3C2CCC2)n(C)c1=O
inhibition at 10 µM [10]: 19%
IC50 [1]: > 10 µM
inhibition [4]: 13%
Ki (Adenosine receptor A3): > 10 µM
Ki (Adenosine receptor A2a [6]): 0.38 µM
Ki (Adenosine receptor A2b): 3.97 µM
Ki (Adenosine receptor A1 [7]): 0.866 µM
Ki (Adenosine receptor A1 [8]): 1.07 µM
Ki (Adenosine receptor A2a [9]): 0.231 µM
